Assay results reported in ChEMBL document CHEMBL1152649, “Synthesis, cytotoxicity and human telomerase inhibition activities of a series of 1,2-heteroannelated anthraquinones and anthra[1,2-d]imidazole-6,11-dione homologues” (2009).

Key:
MDA-MB-231 = assay: Growth inhibition of human MDA-MB-231 cells; format: functional
Summary of the method: (§1)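 NCI 60 cancer cell line screen run per the Developmental Therapeutics Program protocol. Dose–response curves were plotted against log10 drug concentration for each cell line within its subpanel, and mean graph midpoint values were calculated.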

[1] = Growth inhibition of human Hs 578T cells; format: functional; summary of the method: as §1
BT-549 = assay: Growth inhibition of human BT549 cells; format: functional; summary of the method: as §1
HOP-62 = assay: Antiproliferative activity against human HOP62 cells assessed as cell growth at 10 uM; format: functional; settings: read-out: Activity
Summary of the method: (§2)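 NCI 60 cell line panel, single-dose screen (10^-5 M) run by the developmental therapeutics program protocol. Results are given as growth percent of treated cells relative to untreated control cells for each line.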

SW-620 [2] = assay: Antiproliferative activity against human SW620 cells assessed as cell growth at 10 uM; format: functional; settings: read-out: Activity
Summary of the method: (§3)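 NCI 60 cell line panel, single dose (10^-5 M), run per the Developmental Therapeutics Program protocol (one dose mean graph). Each result is the growth percentage of treated cells relative to untreated control cells.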

MCF7 = assay: Antiproliferative activity against human MCF7 cells assessed as cell growth at 10 uM; format: functional; settings: read-out: Activity; summary of the method: as §2
MDA-MB-435 [3] = assay: Antiproliferative activity against human MDA-MB-435 cells assessed as cell growth at 10 uM; format: functional; settings: read-out: Activity; summary of the method: as §2
SK-OV-3 = assay: Antiproliferative activity against human SKOV3 cells assessed as cell growth at 10 uM; format: functional; settings: read-out: Activity; summary of the method: as §2
K562 = assay: Antiproliferative activity against human K562 cells assessed as cell growth at 10 uM; format: functional; settings: read-out: Activity; summary of the method: as §2
[4] = Antiproliferative activity against human RPMI8266 cells assessed as cell growth at 10 uM; format: functional; settings: read-out: Activity; summary of the method: as §2
SR = assay: Antiproliferative activity against human SR cells assessed as cell growth at 10 uM; format: functional; settings: read-out: Activity; summary of the method: as §3
786-0 = assay: Antiproliferative activity against human 786-0 cells assessed as cell growth at 10 uM; format: functional; settings: read-out: Activity; summary of the method: as §2
ACHN [5] = assay: Antiproliferative activity against human ACHN cells assessed as cell growth at 10 uM; format: functional; settings: read-out: Activity; summary of the method: as §2
CAKI-1 [6] = assay: Antiproliferative activity against human Caki1 cells assessed as cell growth at 10 uM; format: functional; settings: read-out: Activity; summary of the method: as §2
SK-MEL-5 = assay: Antiproliferative activity against human SK-MEL-5 cells assessed as cell growth at 10 uM; format: functional; settings: read-out: Activity; summary of the method: as §2
HL-60(TB) = assay: Growth inhibition of human HL-60(TB) cells; format: functional
Summary of the method: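 NCI 60-cell-line panel run under the Developmental Therapeutics Program protocol. Dose-response curves are plotted against log10 drug concentration for each cell line within its subpanel, and GI50 is read from these curves.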

[7] = Growth inhibition of human […] cells; format: functional
Summary of the method: (§4)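 Assayed in the NCI 60 human cancer cell line panel under the Developmental Therapeutics Program protocol. For each line, dose–response curves were plotted against log10 drug concentration. In the one-dose screen at 10^-5 M, growth was given as percent of untreated control cells, and mean graph midpoint values were averaged.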

A549 = assay: Growth inhibition of human A549 cells; format: functional; summary of the method: as §1
NCI-H322M [8] = assay: Growth inhibition of human NCI-H322M cells; format: functional; summary of the method: as §1
NCI-H460 [9] = assay: Growth inhibition of human NCI-H460 cells; format: functional; summary of the method: as §1
NCI-H522 = assay: Growth inhibition of human NCI-H522 cells; format: functional; summary of the method: as §1
HCC 2998 = assay: Growth inhibition of human HCC2998 cells; format: functional; summary of the method: as §1
HCT-116 = assay: Growth inhibition of human HCT116 cells; format: functional; summary of the method: as §1
HT-29 = assay: Growth inhibition of human HT-29 cells; format: functional; summary of the method: as §1
SW-620 [10] = assay: Growth inhibition of human SW620 cells; format: functional; summary of the method: as §4
Malme-3M = assay: Growth inhibition of human MALME-3M cells; format: functional; summary of the method: as §1
MDA-MB-435 [11] = assay: Growth inhibition of human MDA-MB-435 cells; format: functional; summary of the method: as §1
SK-MEL-28 = assay: Growth inhibition of human SK-MEL-28 cells; format: functional; summary of the method: as §4
UACC-62 = assay: Growth inhibition of human UACC62 cells; format: functional; summary of the method: as §4
IGROV-1 = assay: Growth inhibition of human IGROV1 cells; format: functional; summary of the method: as §1
OVCAR-3 = assay: Growth inhibition of human OVCAR-3 cells; format: functional; summary of the method: as §1
OVCAR-4 = assay: Growth inhibition of human OVCAR4 cells; format: functional; summary of the method: as §1
OVCAR-8 = assay: Growth inhibition of human OVCAR8 cells; format: functional; summary of the method: as §1
ACHN [12] = assay: Growth inhibition of human ACHN cells; format: functional; summary of the method: as §1
CAKI-1 [13] = assay: Growth inhibition of human Caki1 cells; format: functional; summary of the method: as §1
TK-10 = assay: Growth inhibition of human TK10 cells; format: functional; summary of the method: as §4
NCI-H23 = assay: Antiproliferative activity against human NCI-H23 cells assessed as cell growth at 10 uM; format: functional; settings: read-out: Activity; summary of the method: as §2
NCI-H322M [14] = assay: Antiproliferative activity against human NCI-H322M cells assessed as cell growth at 10 uM; format: functional; settings: read-out: Activity; summary of the method: as §2
NCI-H460 [15] = assay: Antiproliferative activity against human NCI-H460 cells assessed as cell growth at 10 uM; format: functional; settings: read-out: Activity; summary of the method: as §2
KM12 = assay: Antiproliferative activity against human KM12 cells assessed as cell growth at 10 uM; format: functional; settings: read-out: Activity; summary of the method: as §2
[16] = target: Telomerase reverse transcriptase (Homo sapiens) (UniProt O14746); assay: Inhibition of TERT in human H1299 cells assessed as residual transcriptional activity at 100 uM after 24 hrs by SEAP reporter gene assay; values are per cent of control
Chain of Telomerase reverse transcriptase (Homo sapiens) (O14746 whole entry): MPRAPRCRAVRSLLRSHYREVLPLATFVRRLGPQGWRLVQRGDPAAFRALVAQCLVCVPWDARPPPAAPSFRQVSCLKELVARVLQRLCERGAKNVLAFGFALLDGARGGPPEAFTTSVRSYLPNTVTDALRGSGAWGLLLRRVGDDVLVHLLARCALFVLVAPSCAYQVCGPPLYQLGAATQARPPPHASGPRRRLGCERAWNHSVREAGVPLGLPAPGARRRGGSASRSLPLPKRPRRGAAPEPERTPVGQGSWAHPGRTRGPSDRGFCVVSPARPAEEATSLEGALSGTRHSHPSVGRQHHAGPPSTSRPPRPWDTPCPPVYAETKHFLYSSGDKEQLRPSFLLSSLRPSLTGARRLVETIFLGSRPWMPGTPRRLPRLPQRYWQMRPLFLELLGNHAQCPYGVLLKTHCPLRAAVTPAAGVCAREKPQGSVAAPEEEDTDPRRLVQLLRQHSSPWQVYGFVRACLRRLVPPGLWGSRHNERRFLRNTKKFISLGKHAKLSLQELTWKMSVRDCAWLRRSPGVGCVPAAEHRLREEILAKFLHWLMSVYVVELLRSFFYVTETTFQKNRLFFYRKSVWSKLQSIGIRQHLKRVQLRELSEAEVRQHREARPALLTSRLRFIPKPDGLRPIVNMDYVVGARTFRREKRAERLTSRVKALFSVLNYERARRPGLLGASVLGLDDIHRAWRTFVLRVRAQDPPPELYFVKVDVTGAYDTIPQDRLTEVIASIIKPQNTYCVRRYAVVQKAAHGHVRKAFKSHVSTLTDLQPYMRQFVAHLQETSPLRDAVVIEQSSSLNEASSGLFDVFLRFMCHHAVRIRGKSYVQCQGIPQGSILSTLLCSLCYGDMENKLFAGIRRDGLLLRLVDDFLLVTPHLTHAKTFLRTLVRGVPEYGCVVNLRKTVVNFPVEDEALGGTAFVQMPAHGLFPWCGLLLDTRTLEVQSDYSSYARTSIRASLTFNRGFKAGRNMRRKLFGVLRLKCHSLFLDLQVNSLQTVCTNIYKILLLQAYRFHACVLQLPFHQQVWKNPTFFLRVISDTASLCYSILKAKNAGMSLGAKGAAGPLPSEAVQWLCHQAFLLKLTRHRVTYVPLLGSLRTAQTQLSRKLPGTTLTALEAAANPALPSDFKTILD

[17] = read-out: LC50 (the source's name)

O=C1c2ccccc2C(=O)c2c1ccc1nsnc21
GI50 (MDA-MB-231): 1.75 µM | LC50 (concentration killing 50% of cells) (MDA-MB-231): > 100 µM | TGI (MDA-MB-231): 5.9 µM | GI50 [1]: 1.41 µM | LC50 [1]: 56 µM | TGI [1]: 5.02 µM | GI50 (BT-549): 1.63 µM | LC50 (BT-549): 6.01 µM | TGI (BT-549): 3.13 µM | growth at 10 µM (HOP-62): -100% | growth at 10 µM (SW-620 [2]): 7.3% | growth at 10 µM (MCF7): -50.7% | growth at 10 µM (MDA-MB-435 [3]): -87.9% | growth at 10 µM (SK-OV-3): 101% | growth at 10 µM (K562): 49.6% | growth at 10 µM [4]: -28% | growth at 10 µM (SR): 4.96% | growth at 10 µM (786-0): -26% | growth at 10 µM (ACHN [5]): -94.3% | growth at 10 µM (CAKI-1 [6]): 1.97% | growth at 10 µM (SK-MEL-5): 8.52% | GI50 (HL-60(TB)): 0.16 µM | TGI (HL-60(TB)): 0.4 µM | CC50 (HL-60(TB); [17]): 0.99 µM | GI50 [7]: 1.18 µM | TGI [7]: 3.46 µM | CC50 [7, 17]: > 100 µM | GI50 (A549): 14.7 µM | TGI (A549): 36.6 µM | CC50 (A549; [17]): 91 µM | GI50 (NCI-H322M [8]): 17.4 µM | TGI (NCI-H322M [8]): 47.8 µM | CC50 (NCI-H322M [8]; [17]): > 100 µM | GI50 (NCI-H460 [9]): 3.27 µM | TGI (NCI-H460 [9]): 14.3 µM | CC50 (NCI-H460 [9]; [17]): 47.3 µM | GI50 (NCI-H522): 1.66 µM | TGI (NCI-H522): 3.93 µM | CC50 (NCI-H522; [17]): 9.31 µM | GI50 (HCC 2998): 16.4 µM | TGI (HCC 2998): 33.1 µM | CC50 (HCC 2998; [17]): 66.6 µM | GI50 (HCT-116): 1.93 µM | TGI (HCT-116): 5.4 µM | CC50 (HCT-116; [17]): > 100 µM | GI50 (HT-29): 13.4 µM | TGI (HT-29): 50.4 µM | CC50 (HT-29; [17]): > 100 µM | GI50 (SW-620 [10]): 1.79 µM | TGI (SW-620 [10]): 3.5 µM | CC50 (SW-620 [10]; [17]): 6.84 µM | GI50 (Malme-3M): 1.66 µM | TGI (Malme-3M): 3.15 µM | CC50 (Malme-3M; [17]): 5.96 µM | GI50 (MDA-MB-435 [11]): 1.91 µM | TGI (MDA-MB-435 [11]): 3.31 µM | CC50 (MDA-MB-435 [11]; [17]): 5.76 µM | GI50 (SK-MEL-28): 1.85 µM | TGI (SK-MEL-28): 3.38 µM | CC50 (SK-MEL-28; [17]): 6.18 µM | GI50 (UACC-62): 1.45 µM | TGI (UACC-62): 2.9 µM | CC50 (UACC-62; [17]): 5.79 µM | GI50 (IGROV-1): 1.36 µM | TGI (IGROV-1): 2.94 µM | CC50 (IGROV-1; [17]): 6.35 µM | GI50 (OVCAR-3): 0.55 µM | TGI (OVCAR-3): 2.46 µM | CC50 (OVCAR-3; [17]): 11.1 µM | GI50 (OVCAR-4): 0.65 µM | TGI (OVCAR-4): 2.17 µM | CC50 (OVCAR-4; [17]): 5.57 µM | GI50 (OVCAR-8): 1.66 µM | TGI (OVCAR-8): 4.68 µM | CC50 (OVCAR-8; [17]): 59.8 µM | GI50 (ACHN [12]): 1.46 µM | TGI (ACHN [12]): 2.77 µM | CC50 (ACHN [12]; [17]): 5.27 µM | GI50 (CAKI-1 [13]): 1.61 µM | TGI (CAKI-1 [13]): 2.96 µM | CC50 (CAKI-1 [13]; [17]): 5.44 µM | GI50 (TK-10): 2.85 µM | TGI (TK-10): 10.9 µM | CC50 (TK-10; [17]): 50.4 µM | growth at 10 µM (NCI-H23): 16.1% | growth at 10 µM (NCI-H322M [14]): 126% | growth at 10 µM (NCI-H460 [15]): 77.4% | growth at 10 µM (KM12): 98.6% | residual activity [16]: 9%
